The source of these data is ChEMBL document CHEMBL2385005, “Binding mechanism of the farnesoid X receptor marine antagonist suvanine reveals a strategy to forestall drug modulation on nuclear receptors. Design, synthesis, and biological evaluation of novel ligands” (J Med Chem, 2013).

In general, EC50 refers to the midpoint of the concentration-response curve.

The target of data set [1] is T1, Bile acid receptor (Homo sapiens) (UniProt Q96RI1).
T1 sequence (whole entry): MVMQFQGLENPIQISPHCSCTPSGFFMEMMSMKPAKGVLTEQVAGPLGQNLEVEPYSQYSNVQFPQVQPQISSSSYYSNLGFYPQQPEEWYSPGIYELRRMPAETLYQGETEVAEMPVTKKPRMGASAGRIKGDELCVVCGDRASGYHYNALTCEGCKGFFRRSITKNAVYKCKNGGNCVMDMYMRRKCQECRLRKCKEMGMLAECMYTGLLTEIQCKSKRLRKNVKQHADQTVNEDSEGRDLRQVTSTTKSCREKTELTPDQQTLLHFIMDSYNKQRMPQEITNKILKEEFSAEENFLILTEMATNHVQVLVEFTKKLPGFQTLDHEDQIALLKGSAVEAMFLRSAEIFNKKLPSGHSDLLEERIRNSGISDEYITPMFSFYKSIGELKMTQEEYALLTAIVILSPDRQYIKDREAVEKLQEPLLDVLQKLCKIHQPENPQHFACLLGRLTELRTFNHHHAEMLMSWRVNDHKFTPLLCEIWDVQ
The data set is described as follows: Antagonist activity at FXR (unknown origin) expressed in human HepG2 cells co-expressing RXR assessed as inhibition of CDCA-induced SHP gene expression at 50 uM after 18 hrs by RT-PCR analysis. The data set is classed as cell-based. A digest of the protocol:
(§1)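 HepG2 cells (1 × 10^6) were starved 24 h at 37 °C in E-MEM with 1% FBS. They were then primed 18 h with compound alone at 10 μM, or with 10 μM CDCA plus compound at 50 μM. Total RNA was extracted with TRIzol, DNase-treated and random-primed reverse-transcribed. 25 ng template was amplified by SYBR Green qPCR (0.2 μM primers, 40 cycles) in triplicate.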

The target of data set [2] is Peroxisome proliferator-activated receptor gamma (Homo sapiens) (UniProt P37231). The data set is described as follows: Agonist activity at PPARgamma LBD (unknown origin) transfected in human HepG2 cells co-expressing GAL4-DBD at 10 uM after 18 hrs by luciferase reporter gene assay. (In a reporter assay the amount or activity of a reporter protein is the signal.)
Data set [3] deals with T1, Bile acid receptor (Homo sapiens). As to the kind of experiment: Antagonist activity at FXR (unknown origin) expressed in human HepG2 cells co-expressing RXR assessed as inhibition of CDCA-induced transactivation at 50 uM after 18 hrs by luciferase reporter gene assay. The data set is classed as cell-based. A digest of the protocol: (§2)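 HepG2 cells (in MEM, 10% FBS, 37 °C) were plated at 1 × 10^5 cells/well. They were transfected with 150 ng pSG5-FXR, 150 ng pSG5-RXR, 200 ng pCMV-βgal and 500 ng p(hsp27)-TK-LUC (IR1 element). At 24 h they were stimulated 18 h with compound alone (10 μM, or 1–50 μM series) or with compound (50 μM, or 1–50 μM series) plus 10 μM CDCA. Luciferase was normalized to β-galactosidase activity.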

The target in data set [4] is T2, Nuclear receptor subfamily 1 group I member 2 (Homo sapiens, UniProt O75469).
T2 sequence (O75469 whole entry): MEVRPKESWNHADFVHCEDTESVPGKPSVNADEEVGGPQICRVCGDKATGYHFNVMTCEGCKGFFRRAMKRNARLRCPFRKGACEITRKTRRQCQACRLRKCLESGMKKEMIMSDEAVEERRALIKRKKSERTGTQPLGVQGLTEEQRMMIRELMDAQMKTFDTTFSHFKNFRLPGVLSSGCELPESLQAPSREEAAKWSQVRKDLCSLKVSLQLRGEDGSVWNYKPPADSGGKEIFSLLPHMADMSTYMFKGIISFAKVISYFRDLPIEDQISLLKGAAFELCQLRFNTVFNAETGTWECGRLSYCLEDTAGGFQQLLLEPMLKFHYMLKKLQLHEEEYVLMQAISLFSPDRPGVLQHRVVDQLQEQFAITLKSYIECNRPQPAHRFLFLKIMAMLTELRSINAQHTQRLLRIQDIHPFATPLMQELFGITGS
The data set is described as follows: Agonist activity at PXR (unknown origin) transfected in human HepG2 cells co-expressing RXR assessed as CYP3A4 expression at 10 uM after 18 hrs by luciferase reporter gene assay. The following applies: hepg2, 18 h.

For data set [5], the target named is T1, Bile acid receptor (Homo sapiens). As to the kind of experiment: Antagonist activity at FXR (unknown origin) expressed in human HepG2 cells assessed as inhibition of 6-ECDCA-induced FXR/Src-1-mediated transcription activation complex formation at 15 uM after 18 hrs by chromatin immunoprecipitation assay. It is filed as cell-based. The essentials:
(§3)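 HepG2 cells (10 × 10^6) were serum-starved 24 h, then treated 18 h with 6-ECDCA 5 μM alone or with compound 15 μM. Cells were crosslinked with 1% formaldehyde for 10 min and quenched with 125 mM glycine. Sonicated chromatin was immunoprecipitated overnight at 4 °C with anti-FXR, anti-Src1, anti-NCoR or IgG. OSTα promoter DNA was measured by qPCR as 2^−ΔΔCt versus input and unstimulated IgG.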

The target in data set [6] is T3, Oxysterols receptor LXR-alpha (Homo sapiens) (UniProt Q13133).
T3 sequence (whole entry): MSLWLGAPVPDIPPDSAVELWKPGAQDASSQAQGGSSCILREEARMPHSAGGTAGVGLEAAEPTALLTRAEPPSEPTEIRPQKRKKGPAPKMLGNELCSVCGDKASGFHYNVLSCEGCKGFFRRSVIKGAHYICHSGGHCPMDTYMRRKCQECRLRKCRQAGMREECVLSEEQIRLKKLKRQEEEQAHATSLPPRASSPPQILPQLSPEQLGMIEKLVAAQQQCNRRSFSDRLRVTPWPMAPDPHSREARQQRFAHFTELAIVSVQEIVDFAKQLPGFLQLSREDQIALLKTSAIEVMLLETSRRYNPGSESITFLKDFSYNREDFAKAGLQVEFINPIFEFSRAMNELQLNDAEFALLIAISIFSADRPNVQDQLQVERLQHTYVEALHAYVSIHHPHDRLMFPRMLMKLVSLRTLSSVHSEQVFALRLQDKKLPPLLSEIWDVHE
As to the kind of experiment: Agonist activity at LXRalpha LBD (unknown origin) transfected in human HepG2 cells co-expressing GAL4-DBD at 10 uM after 18 hrs by luciferase reporter gene assay. It is filed as cell-based. A digest of the protocol:
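HepG2 cells were transiently transfected with 500 ng p(UAS)5XTKLuc, 200 ng pCMV-β-galactosidase and a GAL4-DBD–LXRα LBD vector. At 48 h post-transfection they were stimulated 18 h with compound at 10 μM or the reference agonist. Luciferase was read. Data are mean ± SE of three experiments.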

Data set [7] has as its target T1, Bile acid receptor (Homo sapiens). As to the kind of experiment: Antagonist activity at FXR (unknown origin) expressed in human HepG2 cells co-expressing RXR assessed as inhibition of CyP7alpha1 gene expression at 50 uM after 18 hrs by RT-PCR analysis. It is filed as cell-based. The essentials:
as §1

The target is the same in data set [8]. As to the kind of experiment: Transactivation of FXR (unknown origin) expressed in human HepG2 cells co-expressing RXR assessed as beta-galactosidase activity at 10 uM after 18 hrs by luciferase reporter gene assay. The data set is classed as cell-based. A digest of the protocol:
as §2

Data set [9] has the same target. As to the kind of experiment: Antagonist activity at FXR (unknown origin) expressed in human HepG2 cells co-expressing RXR assessed as inhibition of CDCA-induced OSTalpha gene expression at 50 uM after 18 hrs by RT-PCR analysis. It is filed as cell-based. The essentials:
as §1

Data set [10] has the same target. As to the kind of experiment: Antagonist activity at FXR (unknown origin) expressed in human HepG2 cells assessed as inhibition of 6-ECDCA-induced NCoR binding to chromatin at 15 uM after 18 hrs by chromatin immunoprecipitation assay. The data set is classed as cell-based. A digest of the protocol:
as §3

The target is the same in data set [11]. As to the kind of experiment: (§4) Antagonist activity at FXR (unknown origin) expressed in human HepG2 cells co-expressing RXR assessed as inhibition of CDCA-induced transactivation after 18 hrs by luciferase reporter gene assay. It is filed as cell-based. A digest of the protocol: as §2
In data set [12] the target is T4, Bile acid receptor (Homo sapiens, UniProt Q96RI1).
T4 sequence (Q96RI1 whole entry): T1 sequence (whole entry)
The data set is described as §4. It is filed as cell-based. The essentials:
as §2

Data set [13] addresses T1, Bile acid receptor (Homo sapiens). The data set is described as follows: Transactivation of FXR (unknown origin) expressed in human HepG2 cells co-expressing RXR assessed as beta-galactosidase activity at 50 uM after 18 hrs by luciferase reporter gene assay. The data set is classed as cell-based. The essentials:
as §2

Data set [14] shares this target. The data set is described as follows: Agonist activity FXR (unknown origin) expressed in human HepG2 cells co-expressing RXR assessed as effect on CyP7alpha1 mRNA level […] after 18 hrs by RT-PCR analysis. The data set is classed as cell-based. The essentials: as §1
Data set [15] shares this target. As to the kind of experiment: Transactivation of FXR (unknown origin) expressed in human HepG2 cells co-expressing RXR assessed as beta-galactosidase activity at 50 uM after 18 hrs by luciferase reporter gene assay relative to CDCA. The data set is classed as cell-based. A digest of the protocol:
as §2

For data set [16], the target named is T4, Bile acid receptor. The data set is described as follows: Transactivation of FXR (unknown origin) expressed in human HepG2 cells co-expressing RXR assessed as beta-galactosidase activity after 18 hrs by luciferase reporter gene assay. It is filed as cell-based. A digest of the protocol: as §2
Data set [17] addresses T1, Bile acid receptor (Homo sapiens). The data set is described as follows: Agonist activity FXR (unknown origin) expressed in human HepG2 cells co-expressing RXR assessed as effect on OSTalpha mRNA level […] after 18 hrs by RT-PCR analysis. It is filed as cell-based. A digest of the protocol: as §1
Data set [18] shares this target. The data set is described as follows: Agonist activity FXR (unknown origin) expressed in human HepG2 cells co-expressing RXR assessed as effect on SHP mRNA level at […] after 18 hrs by RT-PCR analysis. The data set is classed as cell-based. A digest of the protocol:
as §1

SMILES strings stand for the structures. The source made the active and inactive calls. The calls are words filed in the database; no cut-off is given here.

On to `CC1(C)CCC[C@]2(C)[C@H]3CC/C(=C\OS(=O)(=O)[O-])[C@H](CCc4ccoc4)[C@@]3(C)CC[C@@H]12.[Na+]` [SUVANINE'S SODIUM SALT], for which the inhibition entry in [1], in [3], in data set [5] and in data set [9] was “Active” each time. The result in data set [2], in data set [6] and in data set [8] was inactive. In data set [4], the result was Active. The outcome in [7] was Active. The inhibition result in data set [10] is “inactive”. The inhibition entry in data set [11] was “Dose-dependent effect”. Moreover, the EC50 on Bile acid receptor [12] came to 24 µM.

In the case of `CC1(C)CCC[C@]2(C)[C@H]3CC[C@H](/C=C/C(=O)O)[C@H](CCc4ccoc4)[C@@]3(C)CC[C@@H]12`, the outcome in [13] was Active.

`CC1(C)CCC[C@]2(C)C3CC[C@@]4(C=O)[C@@H]5OC(=O)C=C5CC[C@@H]4[C@@]3(C)CC[C@@H]12` (single isomer, unassigned): the inhibition entry in data set [1], in data set [3] and in data set [9] was “Active” each time.

In the case of `COC(=O)CC[C@H]1C(=O)CC[C@H]2[C@]1(C)CC[C@H]1C(C)(C)CCC[C@]21C`, the inhibition entry in data set [1] and in data set [9] was “Active” throughout.

On to `CC1(C)CCC[C@]2(C)[C@H]3CC[C@H](O)[C@H](CCc4ccoc4)[C@@]3(C)CC[C@@H]12`, for which the inhibition entry in data set [1] and in [9] was “Active” in each case. The outcome in data set [2] and in data set [6] was inactive. Besides, the outcome in data set [4] was Active. Besides, the EC50 on Bile acid receptor [12] was 25 µM.

On to `CC1(C)CCC[C@]2(C)[C@H]3CC[C@@H](CCCO)[C@H](CCc4ccoc4)[C@@]3(C)CC[C@@H]12`, for which the outcome in data set [13], in data set [14], in data set [17] and in [18] was Active. The Efficacy in data set [15] stood at 21.5%. For the same compound, on Bile acid receptor [16], the EC50 stood at 30 µM. Further, the outcome in [2] and in data set [6] was inactive. For the same compound, the result in data set [4] was Active.
